Test results as given in ChEMBL document CHEMBL4261481, “Ring-opened aminothienopyridazines as novel tau aggregation inhibitors” (Medchemcomm, 2017).
The source made the active and inactive calls. No cut-off for these calls is given here.

How the values were obtained:
[1] = target: Microtubule-associated protein tau (Homo sapiens) (UniProt P10636); assay: Inhibition of heparin-induced 4R tau (unknown origin) aggregation at 100 uM after 3 days by ThT fluorescence assay relative to control
Procedure, shortened: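 20 μM 4R tau plus 5 μM heparin (avg MW 15 000) in 100 mM sodium acetate pH 7.0, ± 100 μM compound, incubated 3 days at 37 °C with 1 mM DTT added daily. ThT 12.5 μM then added, 1 h at room temperature. Spectra read with excitation 440 nm, emission 450–750 nm; intensity at emission maximum compared with tau alone.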

[2] = target: Microtubule-associated protein tau (Homo sapiens) (UniProt P10636); assay: Induction of heparin-induced recombinant 4R tau (unknown origin) fibril oxidation at cysteine residues at 200 uM after 2 hrs by oregon green binding assay
Procedure, shortened: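 Recombinant 4R tau (10 μM) fibrillised with 40 μM heparin in sodium acetate buffer pH 7, ± 200 μM compound, 37 °C, 2 h. Controls reduced with 1 mM DTT or oxidised with 20% v/v DMSO. Then labeled with Oregon green-iodoacetamide 30 min at room temperature, SDS-PAGE, fluorescence imaging. Band intensity normalized to Coomassie-stained total tau; 5 independent experiments.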

[3] = target: Microtubule-associated protein tau (Homo sapiens) (UniProt P10636); assay: Inhibition of heparin-induced 4R tau (unknown origin) aggregation at 200 uM after 24 hrs by filter trap assay
Procedure, shortened: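 Heparin-induced fibrillisation of 4R tau in PBS with 200 μM compound, 37 °C, 24 h. Fibrils diluted to 0.8 μM tau in 2% SDS, vacuum-filtered through membrane, washed twice with 2% SDS, probed with 4R tau-specific antibody, chemiluminescent dot detection and densitometry; 7 independent experiments.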

Sequence of Microtubule-associated protein tau (Homo sapiens) (P10636 whole entry): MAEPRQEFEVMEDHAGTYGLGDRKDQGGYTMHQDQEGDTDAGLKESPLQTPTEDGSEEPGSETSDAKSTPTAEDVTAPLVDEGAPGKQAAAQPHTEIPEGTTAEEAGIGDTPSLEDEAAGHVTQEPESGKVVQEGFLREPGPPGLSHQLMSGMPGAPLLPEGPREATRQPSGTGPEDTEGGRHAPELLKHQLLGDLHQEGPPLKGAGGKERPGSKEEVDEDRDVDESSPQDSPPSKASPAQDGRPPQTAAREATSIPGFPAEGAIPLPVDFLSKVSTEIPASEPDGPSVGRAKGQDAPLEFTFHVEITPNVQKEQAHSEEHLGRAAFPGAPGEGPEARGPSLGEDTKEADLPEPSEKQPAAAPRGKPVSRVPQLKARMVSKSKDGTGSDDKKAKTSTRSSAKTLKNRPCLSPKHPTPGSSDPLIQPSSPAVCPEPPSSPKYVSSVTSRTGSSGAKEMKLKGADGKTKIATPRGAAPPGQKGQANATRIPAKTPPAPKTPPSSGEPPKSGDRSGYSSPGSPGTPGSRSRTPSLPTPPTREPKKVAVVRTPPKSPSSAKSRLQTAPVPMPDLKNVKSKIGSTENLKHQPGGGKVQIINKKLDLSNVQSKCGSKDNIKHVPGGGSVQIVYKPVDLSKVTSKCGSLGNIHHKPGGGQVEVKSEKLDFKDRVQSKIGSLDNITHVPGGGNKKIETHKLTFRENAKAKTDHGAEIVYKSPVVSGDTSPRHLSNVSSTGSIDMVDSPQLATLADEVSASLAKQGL

Row | inhibition [1] [%] | Activity [2] | inhibition [3] | SMILES
1 | 30 | Active | Active | Nc1scc(/C(=N/O)C(=O)NC2CC2)c1C(=O)NC12CC3CC(CC(C3)C1)C2
2 | 51 | Active | Active | Nc1scc2c(C(=O)NC3CC3)nn(-c3ccc(F)cc3)c(=O)c12
3 | 33 | inactive | Active | C=CCO/N=C(\C(=O)NC1CC1)c1csc(N)c1C(=O)Nc1ccc(F)cc1
4 | – | Active | Active | Nc1scc(/C(=N/O)C(=O)NC2CC2)c1C(=O)Nc1ccc(F)cc1
